Experimental data from publication PMC5299035 (Drug development research, 2016).

Legend:
Format in all cases: cell-based
mouse Fpr1 = target: T1, mouse Fpr1 (Mus musculus, UniProt P33766); experiment: Ca2+ mobilization assay in mFpr1-RBL cells; conditions: for Ca2+ flux mFpr1-RBL EC50: RBL cells transfected with mouse Fpr1, N.A. = no activity; for Ca2+ flux mFpr1-RBL efficacy: % of the response induced by 10 nM WKYMVm
T1 sequence (P33766 1-364): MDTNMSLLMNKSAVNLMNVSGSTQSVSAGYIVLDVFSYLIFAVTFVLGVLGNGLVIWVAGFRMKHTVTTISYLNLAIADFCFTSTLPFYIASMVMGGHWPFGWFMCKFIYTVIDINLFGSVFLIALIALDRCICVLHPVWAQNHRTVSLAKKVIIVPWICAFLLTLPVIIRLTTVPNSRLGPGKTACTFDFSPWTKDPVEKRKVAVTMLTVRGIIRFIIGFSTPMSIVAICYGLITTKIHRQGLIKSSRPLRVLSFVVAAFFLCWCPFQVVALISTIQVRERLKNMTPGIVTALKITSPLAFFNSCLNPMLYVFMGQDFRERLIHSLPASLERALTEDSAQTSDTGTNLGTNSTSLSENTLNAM
In short: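 RBL-2H3 rat basophilic leukemia cells transfected with mouse Fpr1 were kept in DMEM with 20% FBS and G418 250 μg/ml. Cells were dye-loaded with Fluo-4 AM (1.25 μg/mL final) for 30 min at 37 °C and plated at 2 × 10^5/well in HBSS+. Fluorescence (485/538 nm) was followed every 5 s for 240 s at room temperature. Peak over baseline was normalised, and EC50 was taken by 5-6-point nonlinear regression, averaged from three independent experiments.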

mouse neutrophils = experiment: Ca2+ mobilization assay in mouse neutrophils; conditions: for Ca2+ flux mouse neutrophils EC50: N.A. = no activity (no response during first 2 min)
In short: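 Bone marrow was flushed from BALB/c mouse tibias and femurs and separated on a Percoll gradient (45/50/55/62/81%, 1600g, 30 min, 10 °C). Red cells were removed over Histopaque 1119. Neutrophils were loaded with Fluo-4 AM (1.25 μg/mL final) for 30 min at 37 °C, seeded in HBSS+ at 2 × 10^5 cells/well, and read at 485/538 nm every 5 s for 240 s at room temperature. Responses were normalized to 10 nM WKYMVm. EC50 came from nonlinear regression of 5-6-point curves, three experiments.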

FPR2 = target: T2, FPR2 (Homo sapiens, UniProt P25090); experiment: Ca2+ mobilization assay in FPR2-HL60 cells; conditions: for Emax: read-out: Ca2+ flux FPR2-HL60 efficacy; for Ca2+ flux FPR2-HL60 efficacy: % of the response induced by 5 nM WKYMVm
T2 sequence (P25090 1-351): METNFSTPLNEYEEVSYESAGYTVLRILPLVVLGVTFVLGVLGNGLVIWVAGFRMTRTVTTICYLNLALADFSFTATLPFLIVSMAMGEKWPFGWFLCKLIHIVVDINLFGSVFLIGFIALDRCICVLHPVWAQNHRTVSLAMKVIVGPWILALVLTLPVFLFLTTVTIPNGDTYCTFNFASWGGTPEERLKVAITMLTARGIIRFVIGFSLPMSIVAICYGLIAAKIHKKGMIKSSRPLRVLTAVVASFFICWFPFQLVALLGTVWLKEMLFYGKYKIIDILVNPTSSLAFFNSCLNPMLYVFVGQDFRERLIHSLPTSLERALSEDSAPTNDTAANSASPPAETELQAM
In short: (§1)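 FPR2- or FPR3-transfected HL60 cells were grown in RPMI 1640 with 10% heat-inactivated FCS and G418 1 mg/mL. Cells were loaded with Fluo-4 AM (1.25 μg/mL final) for 30 min at 37 °C in the dark, washed, and seeded at 2 × 10^5 cells/well in HBSS+. Fluorescence (ex 485/em 538 nm) was read every 5 s for 240 s at room temperature. Peak rise over baseline was normalised to the reference agonist. EC50 came from 5-6-point nonlinear regression over three independent experiments.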

mouse Fpr2 = target: T3, mouse Fpr2 (Mus musculus, UniProt O88536); experiment: Ca2+ mobilization assay in mFpr2-RBL cells; conditions: for Ca2+ flux mFpr2-RBL EC50: RBL cells transfected with mouse Fpr2, N.A. = no activity
T3 sequence (O88536 1-351): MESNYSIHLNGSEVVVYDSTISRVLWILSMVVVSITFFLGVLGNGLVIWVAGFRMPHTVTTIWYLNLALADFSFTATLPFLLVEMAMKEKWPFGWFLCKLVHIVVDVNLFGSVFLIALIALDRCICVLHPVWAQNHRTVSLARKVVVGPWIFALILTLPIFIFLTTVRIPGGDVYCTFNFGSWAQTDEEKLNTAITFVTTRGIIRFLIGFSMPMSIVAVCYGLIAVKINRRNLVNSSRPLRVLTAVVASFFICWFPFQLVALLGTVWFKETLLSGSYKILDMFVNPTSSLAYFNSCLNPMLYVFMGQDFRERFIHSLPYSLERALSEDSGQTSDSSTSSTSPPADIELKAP
In short: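 RBL-2H3 cells stably expressing mouse Fpr2 were grown in DMEM with 20% FBS, 10 mM HEPES and G418 (250 μg/ml). Fluo-4 AM (1.25 μg/mL final) was loaded for 30 min at 37 °C in the dark. Cells were seeded in HBSS+ at 2 × 10^5 cells/well, and fluorescence (485/538 nm) was read every 5 s for 240 s at room temperature. Peak rise was normalized to 10 nM WKYMVm (100%). EC50 came from nonlinear regression of 5-6-point curves over three independent experiments.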

FPR3 = target: T4, FPR3 (Homo sapiens, UniProt P25089); experiment: Ca2+ mobilization assay in FPR3-HL60 cells; conditions: for Emax: read-out: Ca2+ flux FPR3-HL60 efficacy; for Ca2+ flux FPR3-HL60 efficacy: % of the response induced by 10 nM WKYMVm
T4 sequence (P25089 1-353): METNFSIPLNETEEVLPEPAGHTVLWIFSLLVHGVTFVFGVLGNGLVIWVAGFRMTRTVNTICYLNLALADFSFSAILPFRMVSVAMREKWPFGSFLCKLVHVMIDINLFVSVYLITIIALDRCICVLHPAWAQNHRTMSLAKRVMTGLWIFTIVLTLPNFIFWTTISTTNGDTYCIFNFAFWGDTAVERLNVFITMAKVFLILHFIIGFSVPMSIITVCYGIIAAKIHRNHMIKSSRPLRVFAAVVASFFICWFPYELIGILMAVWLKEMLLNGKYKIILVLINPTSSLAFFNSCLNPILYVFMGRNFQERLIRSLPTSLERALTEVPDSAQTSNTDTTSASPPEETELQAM
In short: as §1

human neutrophils = experiment: Ca2+ mobilization assay in human neutrophils; conditions: for EC50: Homo sapiens, Neutrophil, read-out: Ca2+ flux human neutrophils EC50; for Ca2+ flux human neutrophils efficacy: % of the response induced by 5 nM fMLF
In short: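 Neutrophils from healthy donors were purified by dextran sedimentation, Histopaque 1077 gradient and hypotonic red-cell lysis (>95% pure, >98% viable). After Fluo-4 AM loading (1.25 μg/mL final, 30 min, 37 °C, dark), cells were seeded at 2 × 10^5/well in HBSS with Ca2+/Mg2+. Fluorescence (485/538 nm) was tracked every 5 s for 240 s at room temperature. Maximum change over baseline was normalised, and EC50 came from a 5-6-point nonlinear fit.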

FPR1 = target: T5, FPR1 (Homo sapiens, UniProt P21462); experiment: Ca2+ mobilization assay in FPR1-HL60 cells; conditions: for Emax: read-out: Ca2+ flux FPR1-HL60 efficacy; for Ca2+ flux FPR1-HL60 efficacy: % of the response induced by 5 nM fMLF
T5 sequence (P21462 1-350): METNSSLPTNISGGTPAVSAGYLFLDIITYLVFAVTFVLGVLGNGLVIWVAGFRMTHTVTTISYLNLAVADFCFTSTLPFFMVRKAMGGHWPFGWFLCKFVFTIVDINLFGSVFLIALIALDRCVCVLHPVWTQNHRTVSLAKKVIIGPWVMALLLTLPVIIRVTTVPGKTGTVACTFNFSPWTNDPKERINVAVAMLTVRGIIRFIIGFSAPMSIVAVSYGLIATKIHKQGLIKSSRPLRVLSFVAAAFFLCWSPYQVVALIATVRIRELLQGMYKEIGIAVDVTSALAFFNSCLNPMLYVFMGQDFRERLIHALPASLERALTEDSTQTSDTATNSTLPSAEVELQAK
In short: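 FPR1-transfected HL60 cells were grown in RPMI 1640 with 10% heat-inactivated FCS, 10 mM HEPES and G418 (1 mg/mL). Cells were loaded with Fluo-4 AM (1.25 μg/mL final) for 30 min at 37 °C in the dark, then washed and seeded in HBSS+ at 2 × 10^5 cells/well. Fluorescence (485/538 nm) was read every 5 s for 240 s at room temperature after compound addition. Peak rise over baseline was set against 5 nM fMLF (100%). EC50 came from nonlinear regression of 5-6-point curves, mean of three independent experiments. No activity meant no response within 2 min (limits: efficacy >20%, EC50 <50 μM).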

[1] = % of the response induced by 10 nM WKYMVm

Ca2+ flux mFpr1-RBL EC50 (mouse Fpr1)	Ca2+ flux mouse neutrophils EC50 (mouse neutrophils)	Emax (FPR2)	Ca2+ flux mFpr2-RBL EC50 (mouse Fpr2)	EC50 (FPR3)	Emax (FPR3)	EC50 (human neutrophils)	Emax (FPR1)	Ca2+ flux mFpr1-RBL efficacy (mouse Fpr1)	Ca2+ flux FPR2-HL60 efficacy (FPR2)	Ca2+ flux mFpr2-RBL efficacy (mouse Fpr2; [1])	Ca2+ flux FPR3-HL60 efficacy (FPR3)	Ca2+ flux FPR1-HL60 efficacy (FPR1)	Compound	Ca2+ flux mouse neutrophils efficacy (mouse neutrophils; [1])	Ca2+ flux human neutrophils efficacy (human neutrophils)
complete inactivity	complete inactivity	95%	complete inactivity	130 ± 32 nM	100%	270 ± 25 nM	60%	–	–	–	–	–	COc1ccc(Cc2c(C)c(C)nn(CC(=O)Nc3ccc(Br)cc3)c2=O)cc1 [4b, N-(4-Bromophenyl)-2-[5-(4-methoxybenzyl)-3,4-dimethyl-6-oxopyridazin-1(6H)-yl]acetamide]	–	–
–	–	–	–	–	–	–	–	60%	110%	220%	120%	90%	CC1=NN(CC(=O)Nc2ccc(Br)cc2)C(=O)CC1c1ccccc1 (racemic) [(±)-6b, (±)N-(4-Bromophenyl)-2-[3-methyl-6-oxo-4-phenyl-5,6-dihydropyridazin-1(4H)-yl]acetamide]	160%	75%
–	–	–	–	–	–	–	–	70%	120%	–	150%	60%	CC1=NN(CC(=O)Nc2ccc(Br)cc2)C(=O)CC1C (racemic) [(±)-6a, (±)N-(4-Bromophenyl)-2-[3,4-dimethyl-6-oxo-5,6-dihydropyridazin-1(4H)-yl]acetamide]	–	115%
complete inactivity	complete inactivity	80%	complete inactivity	40 ± 11 nM	165%	6 ± 2 nM	85%	–	–	–	–	–	COc1cccc(Cc2c(C)c(C)nn(CC(=O)Nc3ccc(Br)cc3)c2=O)c1 [4a, N-(4-Bromophenyl)-2-[5-(3-methoxybenzyl)-3,4-dimethyl-6-oxopyridazin-1(6H)-yl]acetamide]	–	–
